Test results as given in ChEMBL document CHEMBL1144276, “Synthesis and in vitro selective anti-Helicobacter pylori activity of pyrazoline derivatives” (2005).
Values after ≈ are worked out from the molar mass of the structure shown.

Assays:
Format in all cases: functional
Helicobacter pylori [1] = test: Minimal inhibitory concentration against 17 strains of Helicobacter pylori
Procedure, shortened: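 Agar dilution against 16 clinical isolates plus reference strain NCTC 11637 (four metronidazole-resistant). Twofold serial dilutions in Columbia agar with 10% horse serum and 0.25% yeast extract, 128 to 0.0039 µg/mL, plates made fresh. Inoculum: 72 h growth suspended in Wilkins Chalgren broth at 0.5 McFarland, 5 µL multipoint spots; 37 °C, 72 h, microaerobic (10% CO2).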

Helicobacter pylori [2] = test: Minimal inhibitory concentration against metronidazole resistant Helicobacter pylori 20 strain
Procedure, shortened: (§1)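 Agar dilution. Columbia agar with 10% horse serum and 0.25% yeast extract holds serial twofold dilutions of compound, 128 to 0.0039 µg/mL, and plates are made on the day of use. Inoculum is 72 h growth suspended in Wilkins Chalgren broth to 0.5 McFarland, applied as 5 µL by multipoint inoculator. Plates are incubated 72 h at 37 °C, microaerobic (10% CO2).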

Helicobacter pylori [3] = test: Minimal inhibitory concentration against metronidazole resistant Helicobacter pylori 8 strain; procedure, shortened: as §1
Helicobacter pylori [4] = test: Minimal inhibitory concentration against metronidazole resistant Helicobacter pylori 19 strain; procedure, shortened: as §1
Helicobacter pylori [5] = test: Minimal inhibitory concentration against metronidazole resistant Helicobacter pylori NCTC 11637 strain; procedure, shortened: as §1

SMILES | MIC50 (Helicobacter pylori [1]) | MIC90 (Helicobacter pylori [1]) | MIC (Helicobacter pylori [2]) | MIC (Helicobacter pylori [3]) | MIC (Helicobacter pylori [4]) | MIC (Helicobacter pylori [5])
COc1ccccc1C1CC(c2ccc(O)cc2)=NN1C(C)=O (configuration not stated) | 8 µg/mL (≈ 25.8 µM) | 16 µg/mL (≈ 51.6 µM) |  |  |  | 
CC(=O)N1N=C(c2c(O)cccc2O)CC1c1ccc(C)cc1 (configuration not stated) | 32 µg/mL (≈ 103 µM) | 128 µg/mL (≈ 412 µM) |  |  |  | 
CC(=O)N1N=C(c2ccccc2)CC1c1ccc(Cl)cc1 (configuration not stated) | 4 µg/mL (≈ 13.4 µM) | 8 µg/mL (≈ 26.8 µM) |  |  |  | 
Cc1ncc([N+](=O)[O-])n1CCO [METRONIDAZOLE] | 0.5 µg/mL (≈ 2.92 µM) | 64 µg/mL (≈ 374 µM) | 64 µg/mL (≈ 374 µM) | 64 µg/mL (≈ 374 µM) | 64 µg/mL (≈ 374 µM) | 64 µg/mL (≈ 374 µM)
